MEKK3 PB1 HTS = raises or lowers MEK5 binding to the human MEKK3 PB1 domain | Q99759 | bead-based flow cytometry, Alexa488-MEK5 binding to MEKK3; actives lie on both sides; 0 = blocked by unlabeled MEK5, 100 = vehicle | binding response (% of control), % at 10 µM | 290,000 tested, 1.4% active | AID 1529;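 active = binding response more than 3 SD above or below the average of its plate-row segment, actives on both sides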;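 note: Alexa488 bead fluorescence after subtracting the streptavidin-only scavenger bead signal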
Target sequence (Q99759 whole entry, looked up, the tested form may be a part): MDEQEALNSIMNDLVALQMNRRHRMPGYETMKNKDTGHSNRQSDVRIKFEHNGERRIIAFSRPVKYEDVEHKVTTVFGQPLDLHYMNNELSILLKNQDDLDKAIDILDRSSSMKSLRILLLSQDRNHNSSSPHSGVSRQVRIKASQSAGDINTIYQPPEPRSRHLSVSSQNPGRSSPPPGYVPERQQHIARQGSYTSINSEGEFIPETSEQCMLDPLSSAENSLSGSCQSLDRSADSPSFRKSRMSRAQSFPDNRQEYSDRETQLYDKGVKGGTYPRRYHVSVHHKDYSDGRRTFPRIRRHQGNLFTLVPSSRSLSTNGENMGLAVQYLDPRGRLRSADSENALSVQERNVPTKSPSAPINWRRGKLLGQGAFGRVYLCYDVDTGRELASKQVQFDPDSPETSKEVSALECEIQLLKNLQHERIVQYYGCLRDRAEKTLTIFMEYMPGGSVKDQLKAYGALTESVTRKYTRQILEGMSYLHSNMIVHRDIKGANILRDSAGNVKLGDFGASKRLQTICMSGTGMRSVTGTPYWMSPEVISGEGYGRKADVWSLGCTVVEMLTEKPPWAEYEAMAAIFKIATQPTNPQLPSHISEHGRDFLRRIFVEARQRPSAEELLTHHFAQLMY
Arrestin-AP2 inh = inhibitors of human beta-arrestin and AP2 interaction. 340,000 tested, 0.31% active. FITC-arrestin peptide / GST-AP2 beads, flow cytometry; AP2 beta2 appendage carries R879A mutation. inhibition, % at 10 µM;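 active = inhibition above a set limit, near 3 SD of compounds lacking own fluorescence, cut at about 54% in these data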;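 note: plate controls were DMSO wells for no effect and 5 µM unlabelled arrestin peptide for full effect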
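System: GST-AP2 R879A glutathione beads | Also added: FITC-arrestin peptide, 50 nM | Times: 12 min plus 1 h, RT | Signal: Bead flow cytometry, FITC channel | Buffer or medium: PBS with 0.05% Tween 20 and 0.1% BSA | Read-out basis: Percent drop in bead-associated FITC signal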
MEKK2wt PB1 HTS = raises or lowers MEK5 binding to wildtype human MEKK2 PB1 domain; binding response (% of control), % at 10 µM; AID 1531; Q9Y2U5; 290,000 tested, 1.1% active; bead flow cytometry, Alexa488-MEK5 binding to MEKK2 WT; actives lie on both sides; in the data active = binding response below about 67% or above about 130%
MEKK2 mut-MEK5 = signal of MEK5 binding to mutant human MEKK2 PB1 domain | bead flow cytometry, Alexa488-MEK5 binding to MEKK2 mutant | percent response, % at 10 µM | 290,000 tested, 0.35% active; in the data active = percent response above about 24%, passing the limit was not always enough
MEKK2wt confirm = raises or lowers MEK5 binding to wildtype human MEKK2, retest; binding response (% of control), % at 10 µM; shares compounds with MEKK3 PB1 HTS; AID 1892; 5,900 tested, 2.4% active; bead flow cytometry, Alexa488-MEK5 binding to MEKK2 WT; actives lie on both sides; in the data active = binding response below about 16% or above about 210%; inactive = in between
MEKK2mut confirm = signal of MEK5 binding to mutant human MEKK2, retest. shares compounds with MEKK3 PB1 HTS. bead flow cytometry, Alexa488-MEK5 binding to MEKK2 mutant. percent response, % at 10 µM. 5,900 tested, 2% active. AID 1893; in the data active = percent response mostly above about 71%, no sharp cut-off; inactive = mostly below about 38%;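 note: higher means compound restores mutant binding toward wildtype level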
MEKK3-MEK5 inh = MEKK3-MEK5 PB1 inhibition, single concentration confirmation | shares compounds with MEKK3 PB1 HTS | bead flow cytometry, Alexa488-MEK5 binding to MEKK3; active compounds read low | binding response (% of control), % at 10 µM | 5,900 tested, 1.8% active | AID 1894;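 active = binding response below 72% of control, or above a set upper limit, though filed actives all read lower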;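 note: 100% = DMSO only wells and 0% = binding blocked by excess unlabeled MEK5; lower values mean stronger disruption of MEK5 binding to MEKK3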
* hit, by the source's call; x = not tested or not shown; [ ] = dose if it differs, or a comment. Only some compounds are listed: those with a hit (about 2.3% of all), similar ones and a draw of the others.

SMILES	MEKK3 PB1 HTS	Arrestin-AP2 inh	MEKK2wt PB1 HTS	MEKK2 mut-MEK5	MEKK2wt confirm	MEKK2mut confirm	MEKK3-MEK5 inh
Brc1cc2c(cc1C1Nc3ccccc3C3C=CCC31)OCO2 (configuration not stated)	67*[inhibitor]	-4	98	-2	98	-2	103
Cc1ccc(N2C(=O)C(F)(F)C2c2ccccc2)cc1 (configuration not stated)	97	13	92	-9	x	x	x
CCC(/C=C1\Sc2ccc(OC)cc2N1CCO)=C\c1sc2ccc(OC)cc2[n+]1CCO	36*[inhibitor]	77*	1.0*[inhibitor]	-27	1.0*[inhibitor]	-35	39*
O=C(c1ccc(Cl)cc1)C1CCCN(Cc2cnn(-c3ccccc3)c2)C1 (configuration not stated)	100	33	148*	36	126	14	105
CCOC(=O)C1=C(C)Nc2nc3ccccc3n2C1c1ccc(O)cc1 (configuration not stated)	100	0	98	6	x	x	x
Cc1nnc(SCC(=O)NNC(=O)c2ccc(Br)cc2)n1C	123	22	717*	557*	103	0	100
Cc1cccc(-n2c(CNC(=O)c3cccc([N+](=O)[O-])c3C)n[nH]c2=S)c1	96	-7	98	-7	x	x	x
Cc1noc(/C=C/c2ccc(-c3ccccc3Cl)o2)c1[N+](=O)[O-]	102	12	117	92*	55	-18	54*
N/C(COc1cc(Cl)cc(Cl)c1)=N\O	135*	-13	115	25	105	-2	107
N#CC1=C(N)Oc2n[nH]c(-c3ccccc3)c2C1c1cccnc1 (configuration not stated)	97	-8	96	-4	x	x	x
COc1ccc2[nH]c(=O)c(CN(C(=O)NC3CCCCC3)C3CCCCC3)cc2c1	109	-4	106	1	x	x	x
Cc1ccccc1OCCCC(=O)Nc1ccc(Br)cc1	0.0*[inhibitor]	0	0.0*[inhibitor]	-21	112	8	109
CC1(C)CC(NC(=S)Nc2ccc(S(N)(=O)=O)cc2)CC(C)(C)N1	134*	24	121	1	110	6	101
Cc1cccc(NS(=O)(=O)c2c(C)n[nH]c2C)c1	81*[inhibitor]	22	90	-5	96	-11	94
Cc1cccc(NC(=S)NCc2ccncc2)c1C	91	5	92	-3	x	x	x
O=C1NCN(c2ccccc2)C12CCN(CCCC(c1ccc(F)cc1)c1ccc(F)cc1)CC2	113	7	207*	25*	165	50	106
NS(=O)(=O)c1cccc(NC(=O)COC(=O)Cn2cc(C(F)(F)F)ccc2=O)c1	x	13	x	x	x	x	x
Cc1ccc(S(=O)(=O)N2CCCC2CNC(=O)C(=O)NCCN2CCOCC2)cc1 (configuration not stated)	x	-8	x	x	x	x	x
CC(=O)Nc1ccccc1C(=O)C(=O)Nc1cccc(C(=O)NCc2ccccc2)c1	96	2	95	-2	x	x	x
Cc1ccc(CNC(=O)C(=O)NCC(c2ccco2)N2CCOCC2)cc1 (configuration not stated)	129*	-6	102	0	103	-3	98
CN(Cc1cccnc1)C(=O)CNC(=O)c1ccc(Cl)cc1Cl	103	32	97	-7	x	x	x
O=C(CN(Cc1ccco1)C(=O)c1cccc(Cl)c1)Nc1c(Cl)cc(Cl)cc1Cl	122*	5	117	4	102	3	104
O=C(N=C1c2ccccc2CN1c1cccc(Cl)c1)c1cccnc1	56*[inhibitor]	0	88	-2	51	-23	90
COc1ccc(CCn2c(NN=C3CCCCC3)nc3c2c(=O)[nH]c(=O)n3C)cc1	65*[inhibitor]	-2	57*[inhibitor]	-9	99	-1	97
COc1cccc(Nc2nc(-c3sc(NC(=O)c4ccccc4)nc3C)cs2)c1	107	29	143*	15	119	12	102
COc1cccc(Oc2ccc3nnc(C(F)(F)F)n3n2)c1	94	11	96	-41	x	x	x
Cc1ccc(S(=O)(=O)c2nnn3c2nc(NCCCN2CCCC2=O)c2ccccc23)cc1C	103	8	103	2	x	x	x
